Results: ChEMBL document CHEMBL1121953, “Carbon-7 substituted actinomycin D analogues as improved antitumor agents: synthesis and DNA-binding and biological properties” (J Med Chem, 1982)
In brackets after ≈: the same amount, converted by molar mass.

What was measured:
[1] = system: P388; experiment: Antitumor activity against P-388 lymphocytic leukemia in CDF1 hybrid male mice measured as median survival time (1.8 mg/kg),ip; assay type: functional, Mus musculus
Method in brief: (§1)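 Male CDF1 mice (18-23 g) were inoculated ip with 10⁶ P-388 cells on day 0. Drug was given ip in 10% dimethyl sulfoxide-saline on days 1, 5 and 9. Test solutions were kept at 0-4 °C, protected from light, and checked periodically for stability and homogeneity by TLC and HPLC. Read-out was survival, median survival time, increase in life span and tumor-free cures per 7 animals.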

[2] = system: P388; experiment: Antitumor activity against P-388 lymphocytic leukemia in CDF1 hybrid male mice measured as percent increase in lifespan( 0.15 mg/kg),ip; assay type: functional; settings: Mus musculus; method in brief: as §1
[3] = system: P388; experiment: Antitumor activity against P-388 lymphocytic leukemia in CDF1 hybrid male mice measured as median survival time (0.3 mg/kg),ip; assay type: functional, Mus musculus; method in brief: as §1
[4] = species: Homo sapiens; experiment: In vitro growth inhibitory activity against human lymphoblastic leukemia cells; assay type: functional; settings: read-out: ID50 (the source's name)
Method in brief: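 Human CCRF-CEM lymphoblastic leukemia cells were used in log-phase growth. Compounds were dissolved in Me2SO, and the final growth medium contained 1% Me2SO. Test solution homogeneity was checked by TLC and HPLC at each test.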

[5] = system: P388; experiment: Number of mice with P-388 lymphocytic leukemia cured.( 0.3 mg/kg),ip; 0/7; assay type: functional, Mus musculus
[6] = system: P388; experiment: Antitumor activity against P-388 lymphocytic leukemia in CDF1 hybrid male mice measured as percent increase in lifespan( 0.6 mg/kg),ip; assay type: functional; settings: Mus musculus; method in brief: as §1
[7] = system: P388; experiment: Antitumor activity against P-388 lymphocytic leukemia in CDF1 hybrid male mice measured as percent increase in lifespan( 3 mg/kg),ip; assay type: functional; settings: Mus musculus; method in brief: as §1
[8] = system: P388; experiment: Minimum effective dose was determined compared to 7-(2,3-Epoxypropoxy)-actinomycin D against P-388 leukemia in mice(4 days); assay type: functional, Mus musculus
Method in brief: (§2)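 MED was the dose (mg/kg) giving a 40% increase in life span over control in mice bearing ip P-388 leukemia. Drug was given ip in 10% dimethyl sulfoxide-saline on a q4d 1, 5, 9 (three injections) or qd 1-4 (four injections) schedule.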

[9] = system: P388; experiment: Minimum effective dose was determined compared to 7-(2,3-Epoxypropoxy)-actinomycin D against P-388 leukemia in mice(3 days); assay type: functional, Mus musculus; design: unit: mg/kg; method in brief: as §2
[10] = system: P388; experiment: Antitumor activity against P-388 lymphocytic leukemia in CDF1 hybrid male mice measured as median survival time (3 mg/kg),ip; assay type: functional, Mus musculus; method in brief: as §1
[11] = system: P388; experiment: Antitumor activity against P-388 lymphocytic leukemia in CDF1 hybrid male mice measured as median survival time ( 0.6 mg/kg),ip; assay type: functional, Mus musculus; method in brief: as §1
[12] = system: P388; experiment: Number of mice with P-388 lymphocytic leukemia cured.(1.8 mg/kg),ip; 0/7; assay type: functional, Mus musculus
[13] = system: P388; experiment: Number of mice with P-388 lymphocytic leukemia cured(0.15 mg/kg),ip.; 0/7; assay type: functional, Mus musculus; method in brief: as §1
[14] = system: P388; experiment: Antitumor activity against P-388 lymphocytic leukemia in CDF1 hybrid male mice measured as percent increase in lifespan( 1.2 mg/kg),ip; assay type: functional; settings: Mus musculus; method in brief: as §1
[15] = system: P388; experiment: Number of mice with P-388 lymphocytic leukemia cured.( 0.6 mg/kg),ip; 0/7; assay type: functional, Mus musculus
[16] = system: P388; experiment: Maximum tolerated dose was determined compared to 7-(2,3-Epoxypropoxy)-actinomycin D against P-388 leukemia in mice(3 days); assay type: functional, Mus musculus
Method in brief: (§3)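 Tumor-free male CDF1 mice (18-23 g) received a broad dose range ip in 10% dimethyl sulfoxide-saline, either on days 1, 5, 9 (three injections) or on 4 successive days (qd 1-4). Deaths were recorded over 21 days. MTD was the dose lethal to 10% (LD10), taken from a plot of log dose vs percent mortality. Average of two experiments.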

[17] = system: P388; experiment: Antitumor activity against P-388 lymphocytic leukemia in CDF1 hybrid male mice measured as median survival time (0.15 mg/kg),ip; assay type: functional, Mus musculus; method in brief: as §1
[18] = system: P388; experiment: Maximum tolerated dose was determined compared to 7-(2,3-Epoxypropoxy)-actinomycin D against P-388 leukemia in mice(4 days); assay type: functional, Mus musculus; method in brief: as §3
[19] = system: P388; experiment: Antitumor activity against P-388 lymphocytic leukemia in CDF1 hybrid male mice measured as median survival time ( 1.2 mg/kg),ip; assay type: functional, Mus musculus; method in brief: as §1
[20] = system: P388; experiment: Number of mice with P-388 lymphocytic leukemia cured(1.2 mg/kg),ip; 0/7; assay type: functional, Mus musculus; method in brief: as §1
[21] = system: P388; experiment: Antitumor activity against P-388 lymphocytic leukemia in CDF1 hybrid male mice measured as percent increase in lifespan( 1.8 mg/kg),ip; assay type: functional; settings: Mus musculus; method in brief: as §1
[22] = system: P388; experiment: Number of mice with P-388 lymphocytic leukemia cured( 3 mg/kg),ip; 0/7; assay type: functional, Mus musculus; method in brief: as §1
[23] = system: P388; experiment: Antitumor activity against P-388 lymphocytic leukemia in CDF1 hybrid male mice measured as percent increase in lifespan(0.3 mg/kg),ip; assay type: functional, Mus musculus; method in brief: as §1
[24] = Therapeutic Index measured as the MTD/MED ratio compared to that of compound 4; settings: read-out: Therapeutic index
Method in brief: (§4)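 Therapeutic index is MTD/MED, with ip dosing in 10% dimethyl sulfoxide-saline on a qd 1-4 or q4d 1, 5, 9 schedule. MED is the dose giving a 40% increase in life span over control in P-388-bearing mice. MTD is the LD10 in tumor-free male CDF1 mice (18-23 g) over 21 days, read from a log dose vs. percent mortality plot and averaged over 2-3 experiments.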

[25] = Therapeutic Index measured as the MTD/MED ratio compared to that of compound 3; settings: read-out: Therapeutic index; method in brief: as §4

Cc1c2oc3c(C)c(O)c(N)c(C(=O)N[C@@H]4C(=O)N[C@H](C(C)C)C(=O)N5CCC[C@H]5C(=O)N(C)CC(=O)N(C)[C@@H](C(C)C)C(=O)O[C@@H]4C)c3nc-2c(C(=O)N[C@@H]2C(=O)N[C@H](C(C)C)C(=O)N3CCC[C@H]3C(=O)N(C)CC(=O)N(C)[C@@H](C(C)C)C(=O)O[C@@H]2C)cc1=O [listing 1 of 2 here]
MST [1]: 26 days | ILS at 0.15 mg/kg [2]: 10% | MST [3]: 17 days | IC50 [4]: 0.95 µg/mL (≈ 0.747 µM) | Cure [5]: 0 | ILS at 0.6 mg/kg [6]: 89% | ILS at 3 mg/kg [7]: 37% | MED [8]: 0.2 | MED [9]: 0.275 | MST [10]: 15 days | MST [11]: 21 days | Cure [12]: 0 | Cure [13]: 0 | ILS at 1.2 mg/kg [14]: 127% | Cure [15]: 0 | MTD [16]: 4.2 | MST [17]: 12 days | MTD [18]: 2 | MST [19]: 25 days | Cure [20]: 0 | ILS at 1.8 mg/kg [21]: 136% | Cure [22]: 0 | ILS [23]: 55%

Cc1c2oc3c(C)c(O)c(N)c(C(=O)N[C@@H]4C(=O)N[C@H](C(C)C)C(=O)N5CCC[C@H]5C(=O)N(C)CC(=O)N(C)[C@@H](C(C)C)C(=O)O[C@@H]4C)c3nc-2c(C(=O)N[C@@H]2C(=O)N[C@H](C(C)C)C(=O)N3CCC[C@H]3C(=O)N(C)CC(=O)N(C)[C@@H](C(C)C)C(=O)O[C@@H]2C)cc1=O [listing 2 of 2 here]
selectivity ratio [24]: 10 | selectivity ratio [25]: 15
